From ChEMBL document CHEMBL1155001, “Design, synthesis of novel peptidomimetic derivatives of 4-HPR for rhabdoid tumors” (Bioorg Med Chem Lett, 2008)

Tests used:
Format in all cases: functional, cell-based
[1] = Cytotoxicity against INI1 gene deficient human MON cells assessed as cell survival after 3 days by MTS assay; conditions: 72 h
Method in brief: (§1)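 INI1-deficient MON rhabdoid tumor cells were grown in RPMI 1640 with 10% FBS, 2 mM L-glutamine, penicillin and streptomycin at 37 °C in 5% CO2. Survival was read by MTS after 3 days. Relative IC50 was taken from a sigmoidal variable-slope fit of % inhibition vs log concentration.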

[2] = Cytotoxicity against human MON cells assessed as cell survival after 3 days by MTS assay; conditions: 72 h; method in brief: as §1
G-401 = assay: Cytotoxicity against human G401 cells assessed as cell survival after 3 days by MTS assay; conditions: G-401, 72 h
[3] = Cytotoxicity against human STM cells assessed as cell survival after 3 days by MTS assay; conditions: 72 h

In the case of `CCC1=C(C)/C(=C/c2ccc(C(=O)Nc3ccc(O)c(Cl)c3)cc2)CCC1(C)C`, the IC50 [1] is reported as 10.4 µM.
In the case of `CCC1=C(C)/C(=C/c2ccc(C(=O)Nc3ccc(O)c(F)c3)cc2)CCC1(C)C`, the IC50 [1] is reported as 12.9 µM.
In the case of `CCC1=C(C)/C(=C/c2ccc(C(=O)Nc3ccc(O)c(I)c3)cc2)CCC1(C)C`, the IC50 [1] is reported as 3.15 µM.
With `CCC1=C(C)/C(=C/c2ccc(C(=O)Nc3ccc(O)cc3O)cc2)CCC1(C)C` the IC50 [1] was 47.2 µM.
With `CCC1=C(C)/C(=C/c2ccc(C(=O)O)cc2)CCC1(C)C` the IC50 [1] was > 50 µM.
Work on `CCC1=C(C)/C(=C/c2ccc(C(=O)Nc3ccc(CO)cc3)cc2)CCC1(C)C` yielded an IC50 [1] of 29.1 µM.
`CC1=C(/C=C/C(C)=C/C=C/C(C)=C/C(=O)Nc2ccc(O)cc2)C(C)(C)CCC1` [FENRETINIDE] showed an IC50 [2] of 12 µM, an IC50 (G-401) of 5 µM and an IC50 [1] of 14.7 µM. It also gave an IC50 [3] of 5 µM.
